# How the values were obtained:
# Parameters in all cases: dose 5 mg/kg, dosed compound name [14C]-apixaban, route oral
# Details in all cases: in vivo
# Spleen = assay: Biodistribution in pregnant Sprague-Dawley rat spleen at 5 mg/kg, po administered as single dose measured after 48 hrs; assay type: ADME, organism-based
# Method in brief: (§1)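 Pregnant SD rats (270-319 g) were fasted overnight and given one oral gavage of 5 mg/kg (100 μCi/kg) in 0.5% Tween 80 in Labrafil. One rat was euthanized per time point (0.5, 1, 4, 8, 24, 48 h) and the carcass frozen. 40 µm sagittal sections were phosphor-imaged against [14C]glucose standards and results reported as µg eq/g; LLOQ 0.037 µg eq/g.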
# Heart = assay: Biodistribution in male Sprague-Dawley rat heart at 5 mg/kg, po administered as single dose measured after 24 hrs; assay type: ADME, organism-based
# Method in brief: (§2)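 Fasted male SD rats (225-252 g) each received one oral gavage dose of [14C]apixaban, 5 mg/kg (100 μCi/kg), in 0.5% Tween 80/Labrafil vehicle. One rat was killed per time point, from 0.5 to 168 h. Frozen carcasses were cut into 40 µm sagittal whole-body sections and read by QWBA phosphor imaging against [14C]glucose calibrants. Results are in µg apixaban eq/g; BLQ <0.037 µg eq/g.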
# Muscle tissue [1] = assay: Biodistribution in female Sprague-Dawley rat muscle at 5 mg/kg, po administered as single dose measured after 0.5 hrs; assay type: ADME, organism-based
# Method in brief: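 [¹⁴C]Apixaban given by oral gavage at 5 mg/kg (100 μCi/kg) in 0.5% Tween 80 in Labrafil (1.0 mg/mL dosing solution) to rats fasted overnight through 4 h post-dose. One rat per time point; carcass frozen in hexane/dry ice. Quantitative whole-body autoradiography used 40 µm sagittal sections and a phosphor imaging plate calibrated with [¹⁴C]glucose standards (0.001–6.5 μCi/g). Read-out in µg eq apixaban/g; LLOQ 0.037 μg eq/g.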
# Rattus norvegicus [2] = assay: Biodistribution in pregnant Sprague-Dawley rat brown fat at 5 mg/kg, po administered as single dose measured after 4 hrs; assay type: ADME, organism-based, Brown adipose tissue
# [3] = Drug level in lactating Sprague-Dawley rat milk at 5 mg/kg, po administered as single dose after 24 hrs; assay type: ADME, organism-based
# Muscle tissue [4] = assay: Biodistribution in male Sprague-Dawley rat muscle at 5 mg/kg, po administered as single dose measured after 1 hr; assay type: ADME, organism-based
# Method in brief: (§3)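 [14C]apixaban (1.0 mg/mL, 20 μCi/mL) in 0.5% Tween 80 in Labrafil, given by oral gavage at 100 μCi/kg to male rats (225-252 g) fasted overnight through 4 h post-dose. One rat per time point. Carcasses frozen in hexane/dry ice and cut into 40 µm sagittal sections. QWBA read on phosphor plates against [14C]glucose standards, reported as µg eq/g. LLOQ 0.037 µg eq/g.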
# Rattus norvegicus [5] = assay: Biodistribution in pregnant Sprague-Dawley rat kidney cortex at 5 mg/kg, po administered as single dose measured after 4 hrs; assay type: ADME, organism-based
# Muscle tissue [6] = assay: Biodistribution in male Sprague-Dawley rat muscle at 5 mg/kg, po administered as single dose measured after 24 hrs; assay type: ADME, organism-based; method in brief: as §3
# Lung [7] = assay: Biodistribution in female Sprague-Dawley rat lung at 5 mg/kg, po administered as single dose measured after 72 hrs; assay type: ADME, organism-based
# Method in brief: (§4)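 Quantitative whole-body autoradiography was run after a single 5 mg/kg (100 μCi/kg) oral gavage to fasted female or pregnant SD rats, one rat per time point. Carcasses were frozen in hexane/dry ice, and 40 µm sagittal sections were dried at −20°C for at least 48 h. Sections were exposed to a phosphor plate alongside [14C]glucose standards (0.001–6.5 µCi/g). Results are µg eq/g, with LLOQ 0.037 µg eq/g.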
# Rattus norvegicus [8] = assay: Biodistribution in fetal brain of pregnant Sprague-Dawley rat at 5 mg/kg, po administered as single dose measured after 4 hrs; assay type: ADME, organism-based
# Method in brief: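 Pregnant SD rats received a single oral gavage of [14C]apixaban at 5 mg/kg (100 μCi/kg; 1.0 mg/mL, 20 μCi/mL in 0.5% Tween 80/Labrafil) after fasting, one dam per time point. Frozen carcasses were cut into 40 µm sagittal sections and read by phosphor-imaging QWBA against [14C]glucose standards. Fetal tissue radioactivity is reported as µg eq/g, with LLOQ 0.037 µg eq/g.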
# Adrenal gland = assay: Biodistribution in pregnant Sprague-Dawley rat adrenal gland at 5 mg/kg, po administered as single dose measured after 48 hrs; assay type: ADME, organism-based
# Method in brief: (§5)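 Fasted pregnant SD rats (n=6, 270-319 g) each received one oral gavage dose of [14C]apixaban, 5 mg/kg (100 μCi/kg), in 0.5% Tween 80/Labrafil. One rat was killed at each of 0.5, 1, 4, 8, 24 and 48 h. Carcasses were frozen in hexane/dry ice, cut into 40 µm sagittal sections, exposed to phosphor plates and quantified against [14C]glucose standards as µg eq/g. LLOQ was 0.037 µg eq/g.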
# Rattus norvegicus [9] = assay: Biodistribution in female Sprague-Dawley rat brown fat at 5 mg/kg, po administered as single dose measured after 0.5 hrs; assay type: ADME, organism-based, Brown adipose tissue
# Method in brief: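 [14C]apixaban (20 μCi/mL in dosing solution) in 0.5% Tween 80 in Labrafil given by oral gavage to fasted female rats, 206-213 g, at 100 μCi/kg. One rat per time point was euthanized and snap-frozen. Sagittal 40 µm whole-body sections were read by QWBA phosphor imaging against [14C]glucose standards. Results are in µg eq apixaban/g, with LLOQ 0.037 μg eq/g.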
# Blood = assay: Biodistribution in pregnant Sprague-Dawley rat blood at 5 mg/kg, po administered as single dose measured after 24 hrs; assay type: ADME, organism-based; method in brief: as §5
# Muscle tissue [10] = assay: Biodistribution in female Sprague-Dawley rat muscle at 5 mg/kg, po administered as single dose measured after 24 hrs; assay type: ADME, organism-based; method in brief: as §4
# Rattus norvegicus [11] = assay: Biodistribution in fetal kidney of pregnant Sprague-Dawley rat at 5 mg/kg, po administered as single dose measured after 4 hrs; assay type: ADME, organism-based
# Method in brief: (§6)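 Pregnant rats, 270-319 g and fasted overnight, received [14C]apixaban by oral gavage at 100 μCi/kg in 0.5% Tween 80/Labrafil. One dam per time point was euthanized and frozen in hexane/dry ice. Fetal tissue radioactivity was measured by QWBA on 40 µm sagittal sections calibrated with [14C]glucose standards. Values are in µg eq/g, with LLOQ 0.037 μg eq/g.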
# Thymus = assay: Biodistribution in male Sprague-Dawley rat thymus at 5 mg/kg, po administered as single dose measured after 24 hrs; assay type: ADME, organism-based; method in brief: as §2
# Rattus norvegicus [12] = assay: Biodistribution in female Sprague-Dawley rat pituitary gland at 5 mg/kg, po administered as single dose measured after 72 hrs; assay type: ADME, organism-based; method in brief: as §4
# Lung [13] = assay: Biodistribution in pregnant Sprague-Dawley rat lung at 5 mg/kg, po administered as single dose measured after 48 hrs; assay type: ADME, organism-based; method in brief: as §1
# Rattus norvegicus [14] = assay: Biodistribution in pregnant Sprague-Dawley rat salivary gland at 5 mg/kg, po administered as single dose measured after 4 hrs; assay type: ADME, organism-based
# Harderian gland = assay: Biodistribution in male Sprague-Dawley rat harderian gland at 5 mg/kg, po administered as single dose measured after 24 hrs; assay type: ADME, organism-based; method in brief: as §2
# Rattus norvegicus [15] = assay: Biodistribution in fetal blood of pregnant Sprague-Dawley rat at 5 mg/kg, po administered as single dose measured after 1 hr; assay type: ADME, organism-based; method in brief: as §6
# Rattus norvegicus [16] = assay: Biodistribution in pregnant Sprague-Dawley rat pituitary gland at 5 mg/kg, po administered as single dose measured after 8 hrs; assay type: ADME, organism-based
# Rattus norvegicus [17] = assay: Biodistribution in pregnant Sprague-Dawley rat kidney cortex at 5 mg/kg, po administered as single dose measured after 1 hr; assay type: ADME, organism-based
structure (smiles),measurement,setting,value
COc1ccc(-n2nc(C(N)=O)c3c2C(=O)N(c2ccc(N4CCCC[14C]4=O)cc2)CC3)cc1,Radiolabel recovery,Spleen,Not detected assumed BLQ
same,Radiolabel recovery,Heart,Not detected assumed BLQ
same,Radiolabel recovery,Muscle tissue [1],0.23 ugequiv/g
same,Radiolabel recovery,Rattus norvegicus [2],0.87 ugequiv/g
same,Radiolabel recovery,[3],0.31 µg/mL
same,Radiolabel recovery,Muscle tissue [4],0.43 ugequiv/g
same,Radiolabel recovery,Rattus norvegicus [5],1.93 ugequiv/g
same,Radiolabel recovery,Muscle tissue [6],< 0.037 ugequiv/g
same,Radiolabel recovery,Lung [7],Not sampled as not visualised in autoradiograph
same,Radiolabel recovery,Rattus norvegicus [8],0.06 ugequiv/g
same,Radiolabel recovery,Adrenal gland,Not sampled as not visualised in autoradiograph
same,Radiolabel recovery,Rattus norvegicus [9],0.48 ugequiv/g
same,Radiolabel recovery,Blood,Not detected assumed BLQ
same,Radiolabel recovery,Muscle tissue [10],Not detected assumed BLQ
same,Radiolabel recovery,Rattus norvegicus [11],0.46 ugequiv/g
same,Radiolabel recovery,Thymus,Not detected assumed BLQ
same,Radiolabel recovery,Rattus norvegicus [12],Not detected assumed BLQ
same,Radiolabel recovery,Lung [13],Not detected assumed BLQ
same,Radiolabel recovery,Rattus norvegicus [14],1.03 ugequiv/g
same,Radiolabel recovery,Harderian gland,Not detected assumed BLQ
same,Radiolabel recovery,Rattus norvegicus [15],0.31 ugequiv/g
same,Radiolabel recovery,Rattus norvegicus [16],0.19 ugequiv/g
same,Radiolabel recovery,Rattus norvegicus [17],2.03 ugequiv/g

# — ChEMBL document CHEMBL3525963, “Tissue distribution and elimination of [14C]apixaban in rats” (Drug Metab Dispos, 2011)
